Only some compounds are listed: those with a hit (about 3.5% of all), similar ones and a draw of the others.
APP 5'UTR act: activates APP 5'UTR luciferase reporter; SH-SY5Y APP 5'UTR luciferase reporter, luminescence; zero percent = DMSO vehicle wells; activation, % at 2 µM; hit rate 1% among 190,000; AID 1276;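 active = activation above a set limit, based on mean plus 3 SD of controls, cut at about 140% in these data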
FLuc inh counter: inhibits firefly luciferase, flagging false hits in luciferase inhibition screens; ATPLite firefly luciferase biochemical luminescence, 10 min; hit rate 1.5% among 200,000; inhibition, % at 10 µM; P08659;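 active = inhibition above about 50% when tested at 10 µM, limit read from the data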
Target sequence (P08659 whole entry, looked up): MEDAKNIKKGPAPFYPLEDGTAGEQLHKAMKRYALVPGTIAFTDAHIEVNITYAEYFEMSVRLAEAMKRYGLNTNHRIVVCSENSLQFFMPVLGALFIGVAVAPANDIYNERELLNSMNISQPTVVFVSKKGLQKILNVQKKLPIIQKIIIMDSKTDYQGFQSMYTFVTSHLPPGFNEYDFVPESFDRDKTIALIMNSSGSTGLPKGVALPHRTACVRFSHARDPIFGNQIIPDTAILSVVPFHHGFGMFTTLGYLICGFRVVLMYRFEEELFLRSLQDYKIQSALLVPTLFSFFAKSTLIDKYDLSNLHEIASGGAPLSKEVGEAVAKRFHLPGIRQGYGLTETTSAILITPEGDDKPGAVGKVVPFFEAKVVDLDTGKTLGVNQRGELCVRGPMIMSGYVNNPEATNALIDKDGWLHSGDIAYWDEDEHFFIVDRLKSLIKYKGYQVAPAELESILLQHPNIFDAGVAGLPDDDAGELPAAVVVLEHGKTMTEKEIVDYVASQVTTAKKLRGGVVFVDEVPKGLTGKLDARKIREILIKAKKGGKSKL
NF-kB expr up: compounds increasing NF-kB expression in human neuronal cells; NF-kB reporter expression; hits give high values; fold change at 12.5 µM; hit rate 1.6% among 190,000; AID 1239; in the data active = fold change above about 3.3
Pf gametocyte: kills late stage P. falciparum gametocytes | inhibition, % at 10.9 µM | P. falciparum stage V gametocytes, ATP luminescence, 24 h | hit rate 0.065% among 150,000;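 active = inhibition above the mean plus 3 SD of compounds within the control limits, set per campaign, cut at about 38% in these data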;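 also: 0% = DMSO wells and 100% = medium only without gametocytes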
STAT1 act: STAT1 signaling activation; NIH 3T3 STAT1-luciferase reporter, IFN-gamma, luminescence; 100% = IFN-gamma alone, no compound; activation (% of control), % at 5.5 µM; hit rate 2.6% among 200,000; AID 932;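 active = activation above the screen-wide mean activation plus 3 SD, cut at about 130% in these data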;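 also: raw ratio to IFN-gamma control signal so 100% means no change and 0% no light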
FLuc stim CS: affects firefly luciferase, flagging false hits in luciferase stimulation screens | activation factor at 10 µM | P08659 | ATPlite luciferase biochemical, luminescence, 10 min; 0 = ATP-free wells, 1 = DMSO control | AID 1027 | 200,000 tested, under 10 active;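 active = luciferase activation factor, scaled between plate controls, of at least 2 with compound at 10 µM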
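Material: luciferase plus luciferin reagent, cell-free. Medium: PBS buffer for ATP. Also added: ATP substrate, dispensed from a 10.24 µM working solution in PBS. Doses: test compounds dosed from 2 mM stocks in 100% DMSO. Incubation: 10 min post-reagent at room temperature. Technique: light output (luminescence). Read-out basis: luminescence gain marking luciferase activators.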
* hit, by the source's call; · = no result shown.

SMILES	APP 5'UTR act	FLuc inh counter	NF-kB expr up	Pf gametocyte	STAT1 act	FLuc stim CS
C(=N\c1nc2ccccc2n1CCN1CCCCC1)/c1cccs1	4	-5	1.5	·	100	1
O=C(N/N=C1\CCc2ccccc21)c1ccc(O)cc1	138*	66*	3.3	-9	142*	0.3
c1ccc(C[C@H]2CNCCN2CC2(c3ccccc3)CC2)cc1	·	·	·	-13	·	·
O=C(Nc1cccc2nsnc12)c1ccc2c(c1)OCCO2	73	37	1.9	·	132*	0.6
CC(=O)N1CCN(C(=S)Nc2ccc(SC(F)F)cc2)CC1	14	-4	0.98	·	98	1
CN1CCN(Cc2nc3ccccc3c(=O)n2Cc2nc(-c3cccc([N+](=O)[O-])c3)cs2)CC1	6	-1	0.73	9	42	1
O=C(Nc1cccc([N+](=O)[O-])c1)c1[nH]ncc1Cl	112	-1	2.6	11	134*	1
COC(=O)CCc1sc(Nc2ccccc2)nc1-c1ccc(OC)cc1	44	-3	0.96	·	138*	1
Cc1ccc(NC(=O)ON=C2CCCC2)cc1	38	62*	1.1	10	130*	0.4
COC(=O)c1sc2nc3c(cc2c1N)COC(C)(C)C3	-11	31	4.2*	·	142*	0.7
O=C(/C=C/c1ccco1)Nc1nc(-c2ccccn2)cs1	14	29	0.76	-8	129*	0.7
COc1ccc(N/C=C/C(=O)c2ccc(Cl)cc2)cc1	152*	35	1	·	140*	0.7
CCc1ccc(Nc2nnc(SCC(=O)Nc3cccc(S(=O)(=O)NC4=NCCCCC4)c3)s2)cc1	16	82*	1.6	·	100	0.2
COc1ccc(/C=C2\SC(=S)N(CCC(=O)Nc3cccc(C(=O)O)c3)C2=O)cc1	·	·	·	-6	·	·
CCc1cc2c(Sc3nc4ccccc4s3)ncnc2s1	-21	-1	0.69	·	142*	1
COc1ccccc1Nc1nc(N)nc(CSc2nccn2C)n1	8	-5	1.3	-3	109	1.1
CCOC(=O)c1sc2nc3n(c(=O)c2c1C)CCC3	18	-3	0.92	-14	109	1
Cc1ccccc1-c1nc(Cc2ccccc2)no1	30	3	2.4	3	140*	1
O=C(Nc1nccs1)C(=O)c1c[nH]c2ccccc12	50	36	2.6	·	133*	0.6
Nc1nnc(-c2ccccc2[N+](=O)[O-])o1	14	-4	1	·	109	1
CSc1cccc(NC(=O)c2ccccn2)c1	90	51*	2.6	·	142*	0.5
Cc1ccc2sc(-c3ccc(NC(=O)c4cc(-n5cnnc5)ccc4Cl)cc3)nc2c1	156*	23	1.1	·	149*	0.8
CCO[C@@H]1OC(C(=O)Nc2ccccc2)=C[C@H](c2csc3ccccc23)[C@H]1CCCO	-20	-6	1	-29	106	1.1
CCN(CC)CCCNC(=S)N1CCN(c2nc(-c3ccccc3)cs2)CC1	·	·	·	17	·	·
COC(=O)CCC(=O)COc1ccccc1C#N	4	2	1.3	-12	103	1
SMILES	APP 5'UTR act	FLuc inh counter	NF-kB expr up	Pf gametocyte	STAT1 act	FLuc stim CS
Cc1ccc(C(=O)CSc2nnc3ccccn23)c(C)c1	167*	24	4.1*	3	119	0.8
CSc1ccc(CN(C)CC(=O)Nc2ccc(C)cc2Br)cc1	4	-11	1.1	-5	102	1.1
CCc1c(-c2ccccc2)nc2nc(C)c(C)nn12	-4	0	1.3	·	102	1
CCC(=O)Nc1ccc(C(=O)OCc2ccccc2)cc1	24	-3	1.3	22	132*	1
COc1ccc(C(=O)C2CCCN(Cc3c[nH]c4ccccc34)C2)c(OC)c1 (centres undefined)	-8	2	1.1	·	90	1
Cc1[nH]n(C(N)=S)c(=O)c1N=Nc1ccc(S(=O)(=O)N2CCCC2)cc1	-2	11	1.1	·	101	0.9
Cc1nn(Cc2ccccc2)c(Cl)c1/C=C/C(=O)OCC(=O)N1CCCC1=O	22	-5	7*	-7	98	1
O=C(NCc1ccccn1)Nc1cccc(Cl)c1	72	-4	3.7*	-17	133*	1
CCOc1ccc(/C=N/NC(=O)CC(=O)NCc2ccccc2)cc1	3	3	1.2	-5	96	1
Cc1cc(C2=NNC(=NC3CCCCC3)SC2)c(C)n1-c1c(C)n(C)n(-c2ccccc2)c1=O	6	0	0.92	17	99	1

Screens deposited in PubChem by several laboratories.
